Measurements published in ChEMBL document CHEMBL1136055, “3-Heteroaryl-2-pyridones: benzodiazepine site ligands with functional delectivity for alpha 2/alpha 3-subtypes of human GABA(A) receptor-ion channels” (J Med Chem, 2002).
pKi: −log10 of the molar value.

Key:
[1] = Clp at a dose of 2.0 mg/kg; assay type: ADME, organism-based; parameters: dose 2 mg/kg; details: in vivo
[2] = Maximum concentration at a dose of 2.0 mg/kg; assay type: ADME, organism-based; parameters: dose 2 mg/kg; details: in vivo
[3] = Oral bioavailability at a dose of 2.0 mg/kg; assay type: ADME, organism-based; details: eutheria, in vivo
[4] = Maximum time at a dose of 2.0 mg/kg; assay type: ADME, organism-based; parameters: dose 2 mg/kg; details: in vivo
[5] = half life at a dose of 2.0 mg/kg; assay type: ADME, organism-based; parameters: dose 2 mg/kg; details: in vivo
[6] = Vdss at a dose of 2.0 mg/kg; assay type: ADME, organism-based; parameters: dose 2 mg/kg; details: in vivo, read-out: Vdss
[7] = Partition coefficient (logD); assay type: physicochemical; details: octanol/water
[8] = target: T1, GABA-A receptor; alpha-2/beta-3/gamma-2 (Homo sapiens, UniProt P18507+P28472+P47869); assay: Displacement of [3H]Ro-151788 from human Gamma-aminobutyric acid A receptor alpha-2-beta-3-gamma-2 stably expressed in L(tk-) cells; assay type: cell-based
T1 sequence (P18507 whole entry): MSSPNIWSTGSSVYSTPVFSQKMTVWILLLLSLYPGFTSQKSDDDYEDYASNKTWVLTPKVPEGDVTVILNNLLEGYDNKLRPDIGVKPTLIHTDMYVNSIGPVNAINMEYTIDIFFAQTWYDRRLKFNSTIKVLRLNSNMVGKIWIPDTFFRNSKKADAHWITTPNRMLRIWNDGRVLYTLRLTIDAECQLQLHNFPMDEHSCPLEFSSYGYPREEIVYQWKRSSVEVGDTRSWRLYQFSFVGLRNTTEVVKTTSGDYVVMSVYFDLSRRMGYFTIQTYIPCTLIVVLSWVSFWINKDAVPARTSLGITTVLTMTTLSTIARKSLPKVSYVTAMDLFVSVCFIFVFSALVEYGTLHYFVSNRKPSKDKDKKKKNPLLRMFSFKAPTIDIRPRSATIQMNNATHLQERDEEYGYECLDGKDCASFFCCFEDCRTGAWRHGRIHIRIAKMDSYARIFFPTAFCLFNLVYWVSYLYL
T1 sequence (P28472 whole entry): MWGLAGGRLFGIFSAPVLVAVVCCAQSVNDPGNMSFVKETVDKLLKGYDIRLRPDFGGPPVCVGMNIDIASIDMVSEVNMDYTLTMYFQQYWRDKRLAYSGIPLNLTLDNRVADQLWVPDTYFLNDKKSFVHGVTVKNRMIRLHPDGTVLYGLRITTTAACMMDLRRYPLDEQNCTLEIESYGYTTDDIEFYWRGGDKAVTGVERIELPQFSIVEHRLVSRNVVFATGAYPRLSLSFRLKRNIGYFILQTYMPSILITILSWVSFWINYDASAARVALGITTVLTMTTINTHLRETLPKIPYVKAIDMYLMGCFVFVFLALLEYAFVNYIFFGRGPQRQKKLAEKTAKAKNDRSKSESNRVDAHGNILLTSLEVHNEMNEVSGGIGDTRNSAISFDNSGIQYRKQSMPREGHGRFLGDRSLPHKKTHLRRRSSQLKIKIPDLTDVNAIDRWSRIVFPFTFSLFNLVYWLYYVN
T1 sequence (P47869 whole entry): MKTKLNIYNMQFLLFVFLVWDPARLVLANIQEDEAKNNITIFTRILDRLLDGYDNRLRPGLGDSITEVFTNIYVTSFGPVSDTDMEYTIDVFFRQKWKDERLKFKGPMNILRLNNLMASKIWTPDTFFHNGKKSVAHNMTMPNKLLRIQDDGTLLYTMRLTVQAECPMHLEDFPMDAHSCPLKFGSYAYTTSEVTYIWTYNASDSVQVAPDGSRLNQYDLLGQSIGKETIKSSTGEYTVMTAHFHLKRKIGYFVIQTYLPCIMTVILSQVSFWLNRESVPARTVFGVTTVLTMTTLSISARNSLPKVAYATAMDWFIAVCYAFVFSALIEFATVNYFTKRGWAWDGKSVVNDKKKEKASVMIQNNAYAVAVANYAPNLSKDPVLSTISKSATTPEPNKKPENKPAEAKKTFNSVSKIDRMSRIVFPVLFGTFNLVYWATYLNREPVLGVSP
Outline: (§1)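 Competition binding against [3H]Ro15-1788 on cloned human α1/α2/α3/α5 β3γ2S receptors stably expressed in L(tk-) cells. Six to eight test concentrations spaced in half-log steps. Ki given as mean (SEM), n = 3-5, reported to two significant figures.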

[9] = target: T2, GABA-A receptor; alpha-5/beta-3/gamma-2 (Homo sapiens, UniProt P18507+P28472+P31644); assay: Displacement of [3H]Ro-151788 from human GABA-A receptor alpha-5-beta-3-gamma-2 subunits expressed in L(tk-) cells; assay type: cell-based; outline: as §1
T2 sequence (P18507 whole entry): T1 sequence (P18507 whole entry)
T2 sequence (P28472 whole entry): T1 sequence (P28472 whole entry)
T2 sequence (P31644 whole entry): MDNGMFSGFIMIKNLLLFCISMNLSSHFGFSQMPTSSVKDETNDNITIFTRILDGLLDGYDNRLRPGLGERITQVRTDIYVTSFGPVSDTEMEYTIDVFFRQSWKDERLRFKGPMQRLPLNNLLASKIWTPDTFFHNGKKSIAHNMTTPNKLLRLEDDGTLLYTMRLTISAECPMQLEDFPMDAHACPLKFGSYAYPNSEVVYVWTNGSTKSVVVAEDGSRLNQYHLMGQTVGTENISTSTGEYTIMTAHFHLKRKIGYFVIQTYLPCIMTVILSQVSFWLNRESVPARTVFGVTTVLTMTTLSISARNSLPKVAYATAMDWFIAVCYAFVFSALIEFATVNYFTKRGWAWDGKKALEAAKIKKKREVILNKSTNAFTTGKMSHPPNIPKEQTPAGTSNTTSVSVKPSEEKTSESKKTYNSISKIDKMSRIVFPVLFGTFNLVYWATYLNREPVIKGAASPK

[10] = Maximum concentration at a dose of 1.5 mg/kg; assay type: ADME, organism-based; parameters: dose 1.5 mg/kg; details: in vivo
[11] = Maximum time at a dose of 1.5 mg/kg; assay type: ADME, organism-based; parameters: dose 1.5 mg/kg; details: in vivo
[12] = Oral bioavailability at a dose of 1.5 mg/kg; assay type: ADME, organism-based; details: eutheria, in vivo
[13] = Vdss at a dose of 1.5 mg/kg; assay type: ADME, organism-based; parameters: dose 1.5 mg/kg; details: in vivo, read-out: Vdss
[14] = Log D was evaluated; assay type: physicochemical; details: octanol/water
[15] = target: T2, GABA-A receptor; alpha-5/beta-3/gamma-2; assay: Inhibition of [3H]Ro-151788 binding to human GABA A receptor (alpha-5-beta-3-gamma-2) stably expressed in L(tk-) cells.; assay type: cell-based; outline: as §1
[16] = Half life at a dose of 1.5 mg/kg; assay type: ADME, organism-based; parameters: dose 1.5 mg/kg; details: in vivo
[17] = Clp at a dose of 1.5 mg/kg; assay type: ADME, organism-based; parameters: dose 1.5 mg/kg; details: in vivo

A Clp [1] of 44 mL/min/kg, a Cmax [2] of 83 ng/mL and a bioavailability [3] of 25% were found for `COc1ccc(-c2cc(-c3nc(C)cs3)c(=O)n(C)c2-c2ccncc2)cc1` in this work. The Tmax [4] was 18 min, the half-life [5] was 102 min and the Vd [6] was 3.3 L/kg. The logD [7] was 3.6, the pKi [8] was 8.07 and the pKi [9] was 6.49.

A Cmax [10] of 170 ng/mL, a Tmax [11] of 30 min and a bioavailability [12] of 65% were found for `COc1ccc(-c2cc(-c3nc(C)cs3)c(=O)n(C)c2-c2ccnnc2)cc1` in this work. The Vd [13] was 2.5 L/kg, the logD [14] was 2.7 and the pKi [8] was 8.18. It also gave a pKi [15] of 6.48, a half-life [16] of 66 min and a Clp [17] of 35 mL/min/kg.
